# From ChEMBL document CHEMBL1122066, “Arylhydroxamic acid N,O-acyltransferase substrates. Acetyl transfer and electrophile generating activity of N-hydroxy-N-(4-alkyl-, 4-alkenyl-, and 4-cyclohexylphenyl)acetamides” (J Med Chem, 1982)
# Key:
# Rattus norvegicus [1] = species on record: Rattus norvegicus; assay: Tested for its arylhydroxamic acid N,O-Acyltransferase (AHAT) catalyzed transacetylation of aminoazobenzene with partially purified hepatic enzyme in rat; type: functional
# How it was run: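 Rat liver AHAT came from 105000g cytosol, partially purified 2- to 3-fold by ammonium sulfate. It was assayed at 1.0 mg/mL protein in pH 7.0 pyrophosphate/1 mM DTT/KCl with hydroxamic acid (1.0 mM) and AAB (0.15 mM) for 5 min at 37 °C in air. The reaction was stopped with TCA/EtOH and read at 497 nm, with a heat-denatured enzyme control. Rates are mean ± SE, N = 3–4, run in triplicate.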
# [2] = tested on: arylhydroxamic acid N,O-acyltransferase (Mesocricetus auratus); assay: Tested for its arylhydroxamic acid N,O-Acyltransferase (AHAT) catalyzed transacetylation of aminoazobenzene with partially purified hepatic enzyme in hamster; design: Rate: unit not given here
# [3] = tested on: arylhydroxamic acid N,O-acyltransferase (Mesocricetus auratus); assay: Tested for its arylhydroxamic acid N,O-Acyltransferase (AHAT) catalyzed transacetylation of aminoazobenzene with hamster hepatic enzyme after dialysis
# Rattus norvegicus [4] = species on record: Rattus norvegicus; assay: Aminoazobenzene transacetylation inhibition by partially purified hepatic enzyme using 4-chloro mercuri benzenesulfonate as inhibitor (1.0 mM) in rat; type: functional
# How it was run: (§1)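 Rat or hamster liver cytosol (105000g supernatant), partially purified by ammonium sulfate fractionation, was incubated 5 min with the sulfhydryl reagent (1.0 mM). AAB transacetylation was then run in pH 7.0 pyrophosphate/1 mM DTT at 37 °C with hydroxamic acid donor (1.0 mM final) and AAB (0.15 mM final). It was stopped with TCA/EtOH and read at 497 nm. Values are % inhibition, means of 2–3 triplicate experiments.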
# [5] = tested on: arylhydroxamic acid N,O-acyltransferase (Mesocricetus auratus); assay: Tested for its arylhydroxamic acid N,O-Acyltransferase (AHAT) catalyzed transacetylation of aminoazobenzene with hamster hepatic enzyme before dialysis
# Rattus norvegicus [6] = species on record: Rattus norvegicus; assay: Aminoazobenzene transacetylation inhibition by partially purified hepatic enzyme using N-ethyl maleimide as inhibitor (1.0 mM) in rat; type: functional; how it was run: as §1
# Cricetinae gen. sp. [7] = assay: Aminoazobenzene transacetylation inhibition by partially purified hepatic enzyme using iodo acetamide as inhibitor (1.0 mM) in hamster; conditions: at 1 mM
# Cricetinae gen. sp. [8] = assay: Aminoazobenzene transacetylation inhibition by partially purified hepatic enzyme using N-ethyl maleimide as inhibitor (1.0 mM) in hamster; type: functional; conditions: Cricetulus griseus; how it was run: as §1
# Cricetinae gen. sp. [9] = assay: Aminoazobenzene transacetylation inhibition by partially purified hepatic enzyme using 4-chloro mercuri benzenesulfonate as inhibitor (1.0 mM) in hamster; type: functional; conditions: Cricetulus griseus; how it was run: as §1
# Rattus norvegicus [10] = species on record: Rattus norvegicus; assay: Aminoazobenzene transacetylation inhibition by partially purified hepatic enzyme using iodo acetamide as inhibitor (1.0 mM) in rat; type: functional; how it was run: as §1
# Cricetinae gen. sp. [11] = assay: Aminoazobenzene transacetylation inhibition by partially purified hepatic enzyme using iodo acetamide as inhibitor (1.0 mM) in hamster; type: functional; conditions: Cricetulus griseus; how it was run: as §1
# Cricetulus griseus = species on record: Cricetulus griseus; assay: Tested for its arylhydroxamic acid N,O-Acyltransferase (AHAT) catalyzed transacetylation of aminoazobenzene with hamster hepatic enzyme after dialysis; type: functional
# How it was run: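 Hamster enzyme (partially purified by ammonium sulfate) was preincubated 20 min at 37 °C in air with the hydroxamic acid; controls had ethanol only. It was then dialyzed 6 h at 4 °C against N2-sparged pH 7.0 pyrophosphate/1 mM DTT/2% EtOH with three buffer changes. Portions taken before and after dialysis were assayed with AAB plus the same hydroxamic acid for 5 or 8 min, read at 497 nm. Rates are nmol/mg/min, mean of two triplicate experiments.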
SMILES,Rate (Rattus norvegicus [1]) [nmol/min/mg],Rate [2],other results
CC(=O)N(O)c1ccccc1,0.2,0.6,–
CC(=O)N(O)c1ccc(C2CCCCC2)cc1,4.7,–,Rate (mg of protein) [3]: 1.7; inhibition (Rattus norvegicus [4]; at 1 mM): 100%; Rate (mg of protein) [5]: 3.2; inhibition (Rattus norvegicus [6]; at 1 mM): 100%; inhibition (Cricetinae gen. sp. [7]): 100%; inhibition (Cricetinae gen. sp. [8]; at 1 mM): 96%; inhibition (Cricetinae gen. sp. [9]; at 1 mM): 100%; inhibition (Rattus norvegicus [10]; at 1 mM): 99%; Rate (mg of protein) [2]: 9.4
CCCc1ccc(N(O)C(C)=O)cc1,3.1,5.3,–
C/C=C/c1ccc(N(O)C(C)=O)cc1,5.9,13,–
CC(=O)N(O)c1ccc(-c2ccccc2)cc1,5.8,22.4,inhibition (Cricetinae gen. sp. [11]): 100%; inhibition (Rattus norvegicus [4]): 100%; Rate (mg of protein) (Cricetulus griseus): 6.9; Rate (mg of protein) [5]: 6.3; inhibition (Rattus norvegicus [6]): 92%; inhibition (Cricetinae gen. sp. [8]): 100%; inhibition (Cricetinae gen. sp. [9]): 100%; inhibition (Rattus norvegicus [10]): 95%
CCCCc1ccc(N(O)C(C)=O)cc1,4.7,8.8,–
CCc1ccc(N(O)C(C)=O)cc1,2.1,3.5,–
CCCCCc1ccc(N(O)C(C)=O)cc1,5.2,13.8,–
CC(=O)N(O)c1ccc(C)cc1,1.1,2.1,–
CC(=O)N(O)c1ccc(C=C(C)C)cc1,5.7,13.1,–
C=Cc1ccc(N(O)C(C)=O)cc1,3.3,6.6,–
